≈ marks a conversion by molar mass, not a printed value. Where “and” joins values, the source holds several entries; their conditions need not be identical. Identical values can stand only once.
Test system: Escherichia coli
Test: Minimum inhibitory concentration against Escherichia coli was determined
Format: functional
Conditions: not given
How it was run: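 Broth microdilution against E. coli BL21(DE3) pLysS in cation-adjusted Mueller–Hinton broth. Stocks in 1 M KOH, diluted via 50 mM Na2CO3 pH 8.5; final 0.01–64 μg/mL.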
For `Oc1cc(F)ccc1Oc1ccccc1`, the MIC was 0.6 µg/mL (≈ 2.94 µM). `Oc1cc(Cl)ccc1Oc1ccc(Cl)cc1Cl` [TRICLOSAN] gave an MIC of 0.3 µg/mL (≈ 1.04 µM). With `Oc1cc(Cl)ccc1Oc1ccccc1` the MIC was 0.07 µg/mL (≈ 0.317 µM). `Oc1ccccc1Cc1ccccc1O` gave an MIC greater than 40 µg/mL. For `Cc1ccc(Oc2ccccc2)c(O)c1`, the MIC was 1 µg/mL (≈ 4.99 µM). Compound `Oc1ccccc1Oc1ccccc1` has an MIC of 3.7 µg/mL (≈ 19.9 µM).

Test system: not listed separately
Test: Ionisation constant for the compound
Format: physicochemical
Conditions: not given
How it was run: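 pKa measured by UV–vis absorbance of the conjugate base in buffers from pH 6.8 to 10.8; DMSO stocks diluted to 0.4–0.5% DMSO. Fraction of A− plotted against pH to obtain pKa.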
In the case of `Oc1cc(Cl)ccc1Oc1ccc(Cl)cc1Cl` [TRICLOSAN], the pKa is reported as 8.4.

Same assay, conditions: read-out: pKa
`Oc1cc(F)ccc1Oc1ccccc1` gave a pKa of 8.12. For `Oc1cc(Cl)ccc1Oc1ccc(Cl)cc1Cl` [TRICLOSAN], the pKa was 7.8. Compound `Oc1cc(Cl)ccc1Oc1ccccc1` has a pKa of 8.13. Work on `Cc1ccc(Oc2ccccc2)c(O)c1` yielded a pKa of 9.15. Work on `Oc1ccccc1Oc1ccccc1` yielded a pKa of 9.12.

Molecular target: Enoyl-[acyl-carrier-protein] reductase [NADH] FabI (Escherichia coli) (UniProt P0AEK4)
Sequence (P0AEK4 whole entry, looked up): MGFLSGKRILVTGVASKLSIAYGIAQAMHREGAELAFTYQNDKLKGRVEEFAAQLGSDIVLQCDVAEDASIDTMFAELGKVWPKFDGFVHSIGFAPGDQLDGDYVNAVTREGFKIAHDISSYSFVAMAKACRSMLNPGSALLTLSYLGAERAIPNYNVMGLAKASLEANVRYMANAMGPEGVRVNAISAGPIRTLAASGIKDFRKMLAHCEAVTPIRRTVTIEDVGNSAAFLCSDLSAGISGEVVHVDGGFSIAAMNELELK
Test: In vitro inhibitory activity against wild-type enoyl-[acyl-carrier-protein] reductase (FabI) of Escherichia coli expressed as K1
Conditions: not given
With `Oc1cc(Cl)ccc1Oc1ccccc1` the K1 was 1.1e-06 µM. Compound `Oc1ccccc1Cc1ccccc1O` has a K1 of 53 µM. For `Oc1ccccc1Oc1ccccc1`, the K1 was 0.5 µM.

Molecular target: Enoyl-[acyl-carrier-protein] reductase [NADH] FabI (Escherichia coli) (UniProt P0AEK4)
Test: In vitro inhibitory activity against wild-type enoyl-[acyl-carrier-protein] reductase (FabI) of Escherichia coli expressed as K2
Conditions: not given
With `Oc1cc(F)ccc1Oc1ccccc1` the K2 was 42 nM and 240 nM. Work on `Oc1ccccc1Cc1ccccc1O` yielded a K2 of 30000 nM. In the case of `Cc1ccc(Oc2ccccc2)c(O)c1`, the K2 is reported as 7.2 nM and 9.7 nM. `Oc1ccccc1Oc1ccccc1` gave a K2 of 400 nM.
